Reference: ChEMBL document CHEMBL1144520, “Synthesis of 5-deazaflavin derivatives and their activation of p53 in cells” (2007)
Active and inactive are the calls of the source. The rule behind the calls is not given here.

How the values were obtained:
[1] = tested on: RPE; test: Induction of p21WAF1/CIP1 level in RPE cells; format: functional, cell-based; details: Homo sapiens
Procedure, shortened: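 Primary human retinal pigment epithelial (RPE) cells were exposed to each compound at 1–20 µM for 24 h. Whole-cell extracts were resolved by SDS 12% polyacrylamide gel electrophoresis and read out by Western blotting.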

[2] = tested on: RKO/E6; test: Induction of apoptosis in RKO/E6 cells; format: functional, cell-based; details: Homo sapiens
Procedure, shortened: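 RKO/E6 cells are RKO cells expressing HPV16 E6 protein, which inactivates endogenous p53. They are used to test p53 dependence of the apoptotic response.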

[3] = tested on: RKO; test: Cell cycle arrest in RKO cells by accumulation at G2/M phase; format: functional, cell-based; details: Homo sapiens
[4] = tested on: RKO; test: Stabilization of p53 level in RKO cells; format: functional, cell-based; details: Homo sapiens
[5] = tested on: RKO; test: Cell cycle arrest in RKO cells by accumulation at G2 phase; format: functional, cell-based; details: Homo sapiens
[6] = tested on: RKO; test: Induction of apoptosis in RKO cells; format: functional, cell-based; details: Homo sapiens
[7] = tested on: RKO; test: Cell cycle arrest in RKO cells by accumulation at G1 phase; format: functional, Homo sapiens

| Structure (SMILES) | Activity [1] | Activity [2] | Activity [3] | Activity [4] | Activity [5] | Activity [6] | Activity [7] [%] | Activity ([7]; Homo sapiens) |
| --- | --- | --- | --- | --- | --- | --- | --- | --- |
| O=c1nc2n(-c3ccccc3Cl)c3ccc([N+](=O)[O-])cc3cc-2c(=O)[nH]1 | Active | Active | Active | Active | Active |  |  |  |
| Cc1ccc(-n2c3nc(=O)[nH]c(=O)c-3cc3c(C(F)(F)F)cccc32)cc1 | inactive | inactive |  | inactive |  | inactive | 62 |  |
| Cc1ccc(-n2c3nc(=O)[nH]c(=O)c-3cc3c(Cl)cccc32)cc1 | Active | inactive |  | Active |  |  | 73 |  |
| O=c1nc2n(-c3ccc(Cl)cc3)c3cccc(Cl)c3cc-2c(=O)[nH]1 | Active | inactive |  | Active |  |  |  | Active |
| O=c1nc2n(-c3ccccc3Cl)c3cccc(Cl)c3cc-2c(=O)[nH]1 |  | Active | Active | Active | Active |  |  |  |
| O=c1nc2n(-c3ccc(Cl)cc3)c3ccc(C(F)(F)F)cc3cc-2c(=O)[nH]1 | inactive | inactive |  | inactive |  | inactive |  |  |
| O=c1nc2n(-c3cccc(Cl)c3)c3ccc([N+](=O)[O-])cc3cc-2c(=O)[nH]1 | Active | inactive |  | Active |  |  | 75 |  |
